This note sets out measurements from ChEMBL document CHEMBL1764980, “Synthesis and biological evaluation of orally active prodrugs of indomethacin” (J Med Chem, 2011).

Data set [1] can be described thus: Aqueous solubility of the compound in 0.2 M phosphate buffer at pH 7.4 after 4 hrs by HPLC analysis. It counts as physicochemical. An outline of the steps: (§1)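 5 mg compound in 10 mL buffer, shaken at 400 rpm for 4 h at 40 °C. Then passed through a 0.20 μm membrane filter. Filtrate quantified by HPLC at 254 nm for both solubility and hydrolysis to parent. Detection limits estimated by HPLC.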

Data set [2] deals with Rattus norvegicus. As to the kind of experiment: Gastrointestinal toxicity in Wistar rat assessed as ulcerogenic index at 100 mg/kg, po administered as single dose. It counts as organism-based. Also on record: dose 100 mg/kg, route oral. To be noted: in vivo. The method, boiled down:
(§2)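 Male Wistar rats (150-200 g), n = 6 per group, fasted 18 h with water available. Single oral dose of 100 mg/kg. Killed under ether 6 h after dosing; stomach opened along the greater curvature, washed and examined. Lesion lengths measured by Vernier caliper and graded I (<1 mm), II (1-3 mm) or III (>3 mm). UI = 1×(I) + 2×(II) + 3×(III), averaged over six animals.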

The nature of data set [3]: Metabolic stability in rat plasma assessed as compound remaining at 5 mM after 60 mins by HPLC analysis. It counts as ADME, cell-free. To be noted: read-out: Stability.
The subject of data set [4] is Rattus norvegicus. As to the kind of experiment: Gastrointestinal toxicity in Wistar rat assessed as appearance ulcer area of <1 mm diameter at 100 mg/kg, po administered as single dose after 6 hrs by Vernier caliper. To be noted: in vivo. It counts as organism-based. Also on record: dose 100 mg/kg, route oral. The method, boiled down: as §2
Data set [5] can be described thus: Partition coefficient, log P of the compound in n-octanol-phosphate buffer at pH 7.4 by HPLC analysis. It counts as physicochemical. An outline of the steps:
(§3)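 Shake-flask method at 25 °C. 1-octanol and aqueous buffer (0.2 M phosphate pH 7.4 or 0.1 M citric acid pH 3.0) pre-saturated with each other for 24 h. Compound shaken in 5 mL each phase for 60 min at 400 rpm, then centrifuged at 3500 rpm for 5 min. Both phases quantified by HPLC at 254 nm. log P = log(octanol/water concentration). Run in triplicate.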

Data set [6] can be described thus: Chemical stability of the compound at 0.2 M phosphate buffer assessed as hydrolysis to parent compound at pH 7.4 after 4 hrs by HPLC analysis. Type of data set: physicochemical. To be noted: pH 7.4, 4 h. An outline of the steps: as §1
A short description of data set [7]: Metabolic stability in rat liver microsomes assessed as compound remaining at 5 mM after 60 mins by HPLC analysis. The note with it: read-out: Stability. It counts as ADME, Microsome. (In general: Liver microsomes are a subcellular fraction often used to study metabolism.)
Data set [8] in a line: Aqueous solubility of the compound in 0.1 M boric acid buffer at pH 9 after 4 hrs by HPLC analysis. Type of data set: physicochemical. An outline of the steps:
as §1

Data set [9] relates to Rattus norvegicus. The experiment in a line: Antiinflammatory activity in Wistar rat assessed as inhibition of carrageenan-induced paw edema at 100 mg/kg, po administered 1 hr before carrageenan challenge measured after 3 hrs by plethysmograph relative to control. Type of data set: functional. An outline of the steps: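 Male Wistar rats (150-200 g). Carrageenan 1% (0.1 mL) injected subplantar into left paw under light ether anaesthesia; test compound 100 mg/kg po given 1 h before. Paw volume read by plethysmograph 3 h after carrageenan. % inhibition = (carrageenan − test)/(carrageenan − normal) × 100. Groups: normal control, carrageenan, carrageenan plus treatment.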
On the technique in general: Carrageenan injected into the paw causes an acute inflammation.

Data set [10] is described as follows: Aqueous solubility of the compound in 0.1 M citric acid buffer at pH 3 after 4 hrs by HPLC analysis. Type of data set: physicochemical. The method, boiled down: as §1
The nature of data set [11]: Chemical stability of the compound at 0.1 M boric acid buffer assessed as hydrolysis to parent compound at pH 9 after 4 hrs by HPLC analysis. It counts as physicochemical. The note with it: pH 9, 4 h. The method, boiled down:
as §1

Data set [12] can be described thus: Aqueous solubility of the compound in 0.2 M hydrochloric acid buffer at pH 1 after 4 hrs by HPLC analysis. Type of data set: physicochemical. An outline of the steps:
as §1

The nature of data set [13]: Metabolic stability in rat liver microsomes assessed as compound remaining at 5 mM after 30 mins by HPLC analysis. Type of data set: ADME, Microsome. The note with it: read-out: Stability.
Data set [14] in a line: Chemical stability of the compound at 0.1 M phosphate buffer assessed as hydrolysis to parent compound at pH 5.2 after 4 hrs by HPLC analysis. It counts as physicochemical. The note with it: pH 5.2, 4 h. An outline of the steps: as §1
Data set [15] in a line: Chemical stability of the compound at 0.2 M hydrochloric acid buffer assessed as hydrolysis to parent compound at pH 1 after 4 hrs by HPLC analysis. The note with it: pH 1, 4 h. Type of data set: physicochemical. The method, boiled down: as §1
The nature of data set [16]: Chemical stability of the compound at 0.1 M citric acid buffer assessed as hydrolysis to parent compound at pH 3 after 4 hrs by HPLC analysis. To be noted: pH 3, 4 h. Type of data set: physicochemical. An outline of the steps:
as §1

The nature of data set [17]: Aqueous solubility of the compound in 0.1 M phosphate buffer at pH 5.2 after 4 hrs by HPLC analysis. It counts as physicochemical. An outline of the steps: as §1
The nature of data set [18]: Partition coefficient, log P of the compound in 1-octanol-citric acid buffer at pH 3 by HPLC analysis. It counts as physicochemical. The method, boiled down:
as §3

Data set [19] has as its system Rattus norvegicus. As to the kind of experiment: Gastrointestinal toxicity in Wistar rat assessed as appearance ulcer area of 1 to 3 mm diameter at 100 mg/kg, po administered as single dose after 6 hrs by Vernier caliper. Also on record: dose 100 mg/kg, route oral. Type of data set: organism-based. To be noted: in vivo. The method, boiled down: as §2
For data set [20], the system named is Rattus norvegicus. The experiment in a line: Gastrointestinal toxicity in Wistar rat assessed as appearance ulcer area of >3 mm diameter at 100 mg/kg, po administered as single dose after 6 hrs by Vernier caliper. It counts as organism-based. Also on record: dose 100 mg/kg, route oral. The note with it: in vivo. The method, boiled down:
as §2

Some results are limits rather than exact numbers.

For `COc1ccc2c(c1)c(CC(=O)OCOC(=O)C(C)(C)C)c(C)n2C(=O)c1ccc(Cl)cc1`, the solubility at 4 h in [1], in data set [8], in [10], in data set [12] and in data set [17] was below 0.084 µg/mL throughout. Moreover, the UI in the data set on Rattus norvegicus [2] came out at 19. Moreover, the remaining at 1 h in data set [3] and in data set [7] was 0% in each case. Also, the Activity with Rattus norvegicus [4] worked out at 100%. Besides, the logD in [5] stood at 4.7; in [18] it was 4.6. For the same molecule, the Stability in [6] stood at 0.294 µg/mL; in data set [11] it was 2.187 µg/mL; in data set [14], 0.1525 µg/mL; in data set [15] it was 0.021 µg/mL; in data set [16] it was 0.0075 µg/mL. The inhibition in vivo at 100 mg/kg in the data set with Rattus norvegicus [9] turned out to be 48.4%. In addition, in data set [13], the remaining at 0.5 h turned out to be 0%.
On to `COc1ccc2c(c1)c(CC(=O)OCOC(=O)OC(C)C)c(C)n2C(=O)c1ccc(Cl)cc1`, for which the solubility at 4 h in data set [1], in data set [8], in data set [10], in [12] and in data set [17] was below 0.119 µg/mL in each case. The UI in the data set with Rattus norvegicus [2] turned out to be 62. For the same molecule, the values for the Activity with Rattus norvegicus [4], in the data set with Rattus norvegicus [19] and in the data set with Rattus norvegicus [20] were 86.3%, 5.9% and 7.8%, respectively. In addition, the logD worked out at 5 in data set [5] and 5.1 in data set [18]. For the same molecule, the Stability in [6] stood at 0.01332 µg/mL; in data set [11], 0.2461 µg/mL; in data set [14] it was 0.01379 µg/mL; in data set [15] it was 0.01 µg/mL; in data set [16], 0.00539 µg/mL. Further, in the data set with Rattus norvegicus [9], the inhibition in vivo at 100 mg/kg came to 45.2%.
Take `COc1ccc2c(c1)c(CC(=O)OCCOC(C)=O)c(C)n2C(=O)c1ccc(Cl)cc1`: the solubility at 4 h in data set [1], in data set [8], in [10], in [12] and in data set [17] was below 0.111 µg/mL throughout. For the same molecule, the UI in the data set with Rattus norvegicus [2] is listed as 0. Also, the remaining at 1 h in data set [3] and in data set [7] was 0% throughout. In addition, the logD came to 3.5 in [5] and 4.2 in [18]. The Stability in data set [6] worked out at 0.0093 µg/mL; in [11] it was 0.369 µg/mL; in [14], 0.0197 µg/mL; in [15] it was 0.0103 µg/mL; in data set [16], 0.0092 µg/mL. For the same molecule, in the data set on Rattus norvegicus [9], the inhibition in vivo at 100 mg/kg came to 44.4%. In addition, in data set [13], the remaining at 0.5 h was found to be 1.14%.
In the case of `COc1ccc2c(c1)c(CC(=O)OCc1oc(=O)oc1C)c(C)n2C(=O)c1ccc(Cl)cc1`, the solubility at 4 h in data set [1], in data set [8], in data set [10], in data set [12] and in [17] was below 0.0638 µg/mL each time. In addition, the UI in the data set with Rattus norvegicus [2] is recorded as 0. Moreover, the results for the logD in data set [5] and in data set [18] were 2.9 and 4.5, respectively. The Stability in data set [6] turned out to be 0.0101 µg/mL; in data set [11] it was 0.5106 µg/mL; in [14], 0.0244 µg/mL; in data set [15] it was 0.0191 µg/mL; in data set [16], 0.0134 µg/mL. In addition, in the data set with Rattus norvegicus [9], the inhibition in vivo at 100 mg/kg was 12.1%.
For the molecule `COc1ccc2c(c1)c(CC(=O)O)c(C)n2C(=O)c1ccc(Cl)cc1` [INDOMETHACIN], the UI in the data set on Rattus norvegicus [2] is listed as 47. Besides, the remaining at 1 h was found to be 97.1% in data set [3] and 80.2% in data set [7]. The Activity turned out to be 90.2% with Rattus norvegicus [4], 4.9% in the data set with Rattus norvegicus [19] and 4.9% in the data set with Rattus norvegicus [20]. Also, the inhibition in vivo at 100 mg/kg with Rattus norvegicus [9] came to 48.4%. In addition, the remaining at 0.5 h in data set [13] came to 90.3%. In addition, the logD in data set [18] stood at 4.2.

Broadly, the solubility is how much of the substance goes into solution per volume. Lower therefore signals a poorly soluble substance. As usually defined, the logD is the decadic logarithm of the distribution of all forms, ionised or not, between an organic phase and buffer at a given pH. The term inhibition in vivo denotes the change of the read-out against control, counted positive when it falls.
